# Experimental data: ChEMBL document CHEMBL1133630, “Chemical synthesis and pharmacology of 6- and 7-hydroxylated 2-carbomethoxy-3-(p-tolyl)tropanes: antagonism of cocaine's locomotor stimulant effects” (J Med Chem, 2000)
# Tests used:
# Rattus norvegicus [1] = species on record: Rattus norvegicus; test: To inhibit high affinity uptake of [3H]dopamine (DA) into nerve endings (synaptosomes) prepared from various regions of the rat brain.; format: functional
# Method in brief: (§1)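 Radiolabelled monoamine uptake inhibition. Six drug concentrations, each in triplicate, chosen from preliminary screens to bracket the approximate IC50.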
# [2] = biological target: T1, Sodium-dependent dopamine transporter (Rattus norvegicus, UniProt P23977); test: Inhibition of [3H]mazindol binding to dopamine transporter of rat striatal membranes.; format: cell membranes, Membrane
# T1 sequence (P23977 whole entry): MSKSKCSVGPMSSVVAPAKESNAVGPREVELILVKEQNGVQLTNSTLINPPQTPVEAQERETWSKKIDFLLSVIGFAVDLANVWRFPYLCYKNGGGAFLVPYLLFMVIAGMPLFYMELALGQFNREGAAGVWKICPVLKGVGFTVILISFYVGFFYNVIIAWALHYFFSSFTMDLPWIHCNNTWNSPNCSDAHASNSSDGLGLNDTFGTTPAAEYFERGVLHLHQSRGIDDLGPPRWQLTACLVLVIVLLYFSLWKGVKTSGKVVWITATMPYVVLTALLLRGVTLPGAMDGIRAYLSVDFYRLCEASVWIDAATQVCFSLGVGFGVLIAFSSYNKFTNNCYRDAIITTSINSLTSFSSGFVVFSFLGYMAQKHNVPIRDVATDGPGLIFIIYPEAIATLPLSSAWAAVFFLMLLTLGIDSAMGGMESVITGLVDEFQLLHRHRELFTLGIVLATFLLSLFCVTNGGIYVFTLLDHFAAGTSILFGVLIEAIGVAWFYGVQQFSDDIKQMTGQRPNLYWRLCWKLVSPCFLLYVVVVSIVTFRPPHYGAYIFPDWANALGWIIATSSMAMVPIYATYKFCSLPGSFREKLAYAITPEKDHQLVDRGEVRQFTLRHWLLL
# Rattus norvegicus [3] = species on record: Rattus norvegicus; test: To inhibit high affinity uptake of [3H]NE into nerve endings (synaptosomes) prepared from various regions of the rat brain.; format: functional; method in brief: as §1
# [4] = biological target: T1, Sodium-dependent dopamine transporter; test: Inhibition of high affinity uptake of [3H]dopamine into nerve endings (synaptosomes) prepared from various regions of the rat brain.; format: subcellular; method in brief: as §1
# Rattus norvegicus [5] = species on record: Rattus norvegicus; test: To inhibit high affinity uptake of [3H]5-HT into nerve endings (synaptosomes) prepared from various regions of the rat brain.; format: functional; method in brief: as §1
SMILES,Ki (Rattus norvegicus [1]),Ki [2],Ki (Rattus norvegicus [3]),Ki [4],Ki (Rattus norvegicus [5])
Cc1ccc(C2C[C@H]3CC4OC(=O)C2C4N3C)cc1 (stereo partly drawn),25000 nM,–,–,–,–
CCCC1C2CC[C@H](C[C@@H]1c1ccc(C)cc1)N2C (stereo partly drawn),–,21 nM,6.3 nM,51.8 nM,80.2 nM
COC(=O)[C@@H]1C2CC[C@H](C[C@@H]1c1ccccc1)N2C,–,89.4 nM,37.2 nM,–,173 nM
COC(=O)[C@H]1C2C(O)C[C@H](C[C@@H]1c1ccc(C)cc1)N2C (stereo partly drawn),–,2900 nM,1000 nM,5600 nM,3000 nM
COC(=O)[C@@H]1C2C[C@H](O)[C@H](C[C@@H]1c1ccc(C)cc1)N2C,–,–,154 nM,–,6700 nM
COC(=O)[C@H]1C2[C@H](O)C[C@H](C[C@H]1c1ccc(C)cc1)N2C,–,135 nM,60.9 nM,–,–
COC(=O)[C@@H]1C2C(O)C[C@H](C[C@@H]1c1ccc(C)cc1)N2C (stereo partly drawn),–,25.2 nM,44.7 nM,39.2 nM,581 nM
COC(=O)[C@H]1C2[C@@H](O)C[C@H](C[C@H]1c1ccc(C)cc1)N2C (stereo in doubt; 14b),–,1400 nM,300 nM,2900 nM,> 100000 nM
COC(=O)[C@H]1C2[C@@H](O)C[C@H](C[C@H]1c1ccc(C)cc1)N2C (stereo in doubt; 19b),–,540 nM,–,676 nM,–
COC(=O)[C@H]1[C@@H](OC(=O)c2ccccc2)C[C@@H]2CC[C@H]1N2C [COCAINE],–,–,108 nM,–,155 nM
